In ChEMBL document CHEMBL3243939, “Derivatives of 1,3-disubstituted 2,4(1H,3H)-quinazolinediones as possible peripheral vasodilators or antihypertensive agents” (1979):
≈ marks a conversion by molar mass, not a printed value.

How the values were obtained:
[1] = system: Canis familiaris; assay: Vasodilatory activity in dog assessed as increase of femoral blood flow by 100 mL/min administered as intraarterially; assay type: functional, Canis lupus familiaris
How it was run: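 Pentobarbital-anesthetized dogs with an electromagnetic flowmeter sensor around a femoral artery. Compound was injected intraarterially through a branch vessel at increasing doses, and the peak flow increase after each dose was recorded. ED100, the dose raising flow 100 mL/min above control, was extrapolated from the dose-response curve.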

[2] = system: Rattus norvegicus; assay: Antihypertensive activity in Wistar rat assessed as decrease of systolic blood pressure at 31 mg/kg, po up to 8 hrs; assay type: functional, Artery
How it was run: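 Renal hypertension in female Wistar rats: figure-of-eight ligature on one kidney, other kidney removed. Rats with systolic pressure above 160 mmHg used, groups of ten. Tail-cuff occlusion with pulse detector measured systolic pressure before and 2, 4, 6, 8 h after a 31 mg/kg oral dose. Value is the mean decrease over 8 h ± standard error.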

[3] = organism: Oryctolagus cuniculus; assay: Blockade of alpha-adrenergic receptor in rabbit aortic strips assessed as reduction of epinephrine-induced response
How it was run: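 Rabbit aortic strip sensitized by repeated exposure to 0.01 mcg/mL epinephrine. Responses to this concentration were compared before and after 200 s incubation with rising compound concentrations. Percent blockade was calculated at each concentration. ED50, the concentration blocking the response by 50%, was extrapolated from the concentration-response curve.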

SMILES | ED100 [1] [µg] | Activity [2] [mmHg] | ED50 [3] [µg/mL]
CN(C)CCCN1C(=O)C(CCCCCCCN2CCN(c3ccccc3)CC2)C(=O)c2ccccc21.CO.O=C(O)C(=O)O (configuration not stated) | 205 | 12 | 0.64
COc1ccc(Cc2nccc3cc(OC)c(OC)cc23)cc1OC [PAPAVERINE] | 1825 |  | 
Cc1ccc(N(CC2=NCCN2)c2cccc(O)c2)cc1 [PHENTOLAMINE] | 117 | 45 | 0.03 (≈ 0.107 µM)
